# From ChEMBL document CHEMBL3797026, “Caatinga plants: Natural and semi-synthetic compounds potentially active against Trichomonas vaginalis” (Bioorg Med Chem Lett, 2016)
# Active and inactive are the calls of the source. The calls are words filed in the database; no cut-off is given here.
# Tests used:
# Trichomonas vaginalis [1] = test: Antitrichomonal activity against metronidazole-sensitive Trichomonas vaginalis ATCC 30236 clinical isolate trophozoites assessed as parasite viability at 100 uM after 24 hrs by trypan blue dye based hemocytometry; type: functional
# Method in brief: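 Single-concentration screen at 100 µM with trophozoites at 1.0 × 10^5/mL. Incubation was 24 h at 37 °C in 5.0% CO2, with a 0.62% DMSO vehicle control and 100 µM metronidazole as positive control. Viable parasites were counted by hemocytometer using motility, normal morphology and 0.2% trypan blue exclusion, and reported as % of untreated. Three experiments were run in triplicate.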
# Trichomonas vaginalis [2] = test: Antitrichomonal activity against metronidazole-resistant Trichomonas vaginalis TV-LACM2R clinical isolate trophozoites assessed as reduction in parasite viability at 15 uM after 24 hrs by trypan blue dye based hemocytometry; type: functional
# Method in brief: (§1)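 Trophozoites at 1.0 × 10^5/mL were incubated 24 h at 37 °C in 5.0% CO2. Viable parasites were counted by hemocytometer, judged by motility, normal morphology and exclusion of 0.2% trypan blue. Viability is expressed as a percentage of untreated parasites. Three independent parasite suspensions were each run in triplicate, reported as mean ± SD.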
# Trichomonas vaginalis [3] = test: Antitrichomonal activity against metronidazole-resistant Trichomonas vaginalis TV-LACM2R clinical isolate trophozoites; type: functional
# Trichomonas vaginalis [4] = test: Antitrichomonal activity against metronidazole-sensitive Trichomonas vaginalis ATCC 30236 clinical isolate trophozoites assessed as undulating membrane at 50 uM after 2 hrs by scanning electron microscopic analysis; type: functional, organism-based
# Method in brief: (§2)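 Scanning EM: trophozoites (1.0 × 10^5/mL) were treated or not with 50 µM. They were fixed in 2.5% glutaraldehyde in 0.1 M sodium cacodylate pH 7.2, post-fixed in 1.0% OsO4 in the same buffer, and dehydrated in acetone. Untreated trophozoites served as control.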
# Trichomonas vaginalis [5] = test: Antitrichomonal activity against metronidazole-sensitive Trichomonas vaginalis ATCC 30236 clinical isolate trophozoites assessed as membrane projections and holes at 50 uM after 2 hrs by scanning microscopic analysis; type: functional, organism-based; method in brief: as §2
# Trichomonas vaginalis [6] = test: Antitrichomonal activity against metronidazole-sensitive Trichomonas vaginalis ATCC 30236 clinical isolate trophozoites assessed as parasite shape disruption at 50 uM after 2 hrs by scanning electron microscopy; type: functional, organism-based; method in brief: as §2
# Trichomonas vaginalis [7] = test: Antitrichomonal activity against metronidazole-resistant Trichomonas vaginalis TV-LACM2R clinical isolate trophozoites assessed as reduction in parasite viability at 12.5 uM after 24 hrs by trypan blue dye based hemocytometry; type: functional, organism-based; method in brief: as §1
# Trichomonas vaginalis [8] = test: Antitrichomonal activity against metronidazole-sensitive Trichomonas vaginalis ATCC 30236 clinical isolate trophozoites assessed as reduction of parasite viability after 2 hrs by FDA/PI dye staining based flow cytometry relative to control; type: functional
# Method in brief: (§3)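 Flow cytometry: parasites were exposed or not to 50 µM for 0, 2, 4, 6 and 12 h, then co-stained with FDA and PI (10 µg/mL each) for 20 min. FDA-retaining cells with intact membranes were scored viable and PI-positive cells nonviable. Three parasite suspensions were tested in triplicate.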
# [9] = Cytotoxicity against african green monkey Vero cells assessed as reduction in cell viability after 24 hrs by MTT assay; type: cell-based; settings: chlorocebus sabaeus
# Trichomonas vaginalis [10] = test: Antitrichomonal activity against metronidazole-sensitive Trichomonas vaginalis ATCC 30236 clinical isolate trophozoites assessed as appearance of flagella at 50 uM after 2 hrs by scanning electron microscopic analysis; type: functional, organism-based; method in brief: as §2
# Trichomonas vaginalis [11] = test: Antitrichomonal activity against metronidazole-resistant Trichomonas vaginalis TV-LACM2R clinical isolate trophozoites assessed as reduction in parasite viability at 12.5 uM after 24 hrs by trypan blue dye based hemocytometry in presence of metronidazole; type: functional, organism-based; method in brief: as §1
# [12] = Selectivity index, ratio of CC50 for african green monkey Vero cells to IC50 for metronidazole-sensitive Trichomonas vaginalis ATCC 30236 clinical isolate trophozoites after 48 hrs; type: functional
# Method in brief: (§4)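 Selectivity index calculated as CC50 in the mammalian line (MTT, 24 or 48 h exposure) divided by the anti-T. vaginalis IC50.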
# HeLa [13] = test: Cytotoxicity against human HeLa cells assessed as reduction in cell viability at 50 uM after 48 hrs by MTT assay; type: cell-based
# Method in brief: (§5)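 MTT assay: cells were grown in DMEM with 10% FBS at 37 °C in 5% CO2 and seeded at 3.0 × 10^4 or 1.0 × 10^4 cells/well overnight. Medium was replaced with fresh medium with or without 50 µM, with 0.2% Triton X-100 as positive control, for 24 or 48 h. MTT (0.5 mg/mL) was added for 1 h, formazan was dissolved in DMSO and read at 570 nm. Triplicates.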
# [14] = Cytotoxicity against HMVII cells assessed as reduction in cell viability after 24 hrs by MTT assay; type: cell-based, HMV-2; settings: human
# [15] = Cytotoxicity against HMVII cells assessed as reduction in cell viability at 50 uM after 48 hrs by MTT assay; type: cell-based; settings: human, hmv-2, 48 h; method in brief: as §5
# Trichomonas vaginalis [16] = test: Antitrichomonal activity against metronidazole-sensitive Trichomonas vaginalis ATCC 30236 clinical isolate trophozoites assessed as rounded parasite at 50 uM after 2 hrs by scanning electron microscopic analysis; type: functional, organism-based; method in brief: as §2
# [17] = Selectivity index, ratio of CC50 for HMVII cells to IC50 for metronidazole-sensitive Trichomonas vaginalis ATCC 30236 clinical isolate trophozoites after 48 hrs; type: functional; method in brief: as §4
# [18] = Cytotoxicity against HMVII cells assessed as reduction in cell viability at 50 uM after 24 hrs by MTT assay; type: cell-based; settings: human, hmv-2, 24 h; method in brief: as §5
# HeLa [19] = test: Cytotoxicity against human HeLa cells assessed as reduction in cell viability at 50 uM after 24 hrs by MTT assay; type: cell-based; method in brief: as §5
# Trichomonas vaginalis [20] = test: Antitrichomonal activity against metronidazole-sensitive Trichomonas vaginalis ATCC 30236 clinical isolate trophozoites assessed as parasite viability after 2 to 12 hrs by FDA/PI dye staining based flow cytometry; type: functional, organism-based; method in brief: as §3
# [21] = Cytotoxicity against african green monkey Vero cells assessed as reduction in cell viability after 48 hrs by MTT assay; type: cell-based; settings: chlorocebus sabaeus
# Trichomonas vaginalis [22] = test: Antitrichomonal activity against metronidazole-sensitive Trichomonas vaginalis ATCC 30236 clinical isolate trophozoites assessed as inhibition of parasite growth at 50 uM after 12 to 24 hrs by hemocytometry; type: functional, organism-based
# Method in brief: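 Kinetic growth curve: trophozoites (1.0 × 10^5/mL) were incubated with or without 50 µM for 2, 4, 6, 12, 24, 48, 72 and 96 h. Parasites were counted by hemocytometer and expressed as trophozoites/mL relative to untreated controls.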
# Trichomonas vaginalis [23] = test: Antitrichomonal activity against metronidazole-sensitive Trichomonas vaginalis ATCC 30236 clinical isolate trophozoites assessed as decrease in parasite viability at 50 to 100 uM after 24 hrs by trypan blue dye based hemocytometry; type: functional, organism-based
# Method in brief: (§6)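 Trophozoites (1.0 × 10^5/mL) were cultured in TYM and exposed to a dilution series from 100 to 0.78 µM for 24 h. Viable counts were taken by hemocytometer with 0.2% trypan blue exclusion and compared with untreated parasites. To confirm the MIC, parasites were transferred to fresh TYM medium. Triplicates were run with three independent cultures.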
# [24] = Selectivity index, ratio of CC50 for african green monkey Vero cells to IC50 for metronidazole-sensitive Trichomonas vaginalis ATCC 30236 clinical isolate trophozoites after 24 hrs; type: functional; method in brief: as §4
# Trichomonas vaginalis [25] = test: Antitrichomonal activity against metronidazole-sensitive Trichomonas vaginalis ATCC 30236 clinical isolate trophozoites assessed as parasite viability after 24 hrs by trypan blue dye based hemocytometry; type: functional, organism-based; settings: ATCC 30236, 24 h; method in brief: as §6
# [26] = Cytotoxicity against HMVII cells assessed as reduction in cell viability after 48 hrs by MTT assay; type: cell-based, HMV-2; settings: human
# Vero = test: Cytotoxicity against african green monkey Vero cells assessed as reduction in cell viability at 50 uM after 24 to 48 hrs by MTT assay; type: cell-based; settings: chlorocebus sabaeus; method in brief: as §5
# [27] = Selectivity index, ratio of CC50 for HMVII cells to IC50 for metronidazole-sensitive Trichomonas vaginalis ATCC 30236 clinical isolate trophozoites after 24 hrs; type: functional; method in brief: as §4
smiles,measurement,setting,value
CCCCCC(=O)O[C@H]1CC[C@]2(C)[C@H]3CC=C4[C@@H]5CC(C)(C)CC[C@]5(C)CC[C@@]4(C)[C@]3(C)CC[C@H]2C1(C)C,Activity,Trichomonas vaginalis [1],62.8%
C=C(C)[C@@H]1CC[C@]2(C)CC[C@]3(C)[C@H](CC[C@@H]4[C@@]5(C)CC[C@H](OC(=O)CCCCC)C(C)(C)[C@@H]5CC[C@]43C)[C@@H]12,Activity,Trichomonas vaginalis [1],71.4%
CCCCCC(=O)O[C@H]1CC[C@]2(C)[C@H]3CC=C4[C@@H]5[C@@H](C)[C@H](C)CC[C@]5(C)CC[C@@]4(C)[C@]3(C)CC[C@H]2C1(C)C,Activity,Trichomonas vaginalis [1],56.2%
C[C@H]1[C@H](C)CC[C@]2(C)CC[C@]3(C)C(=CC[C@@H]4[C@@]5(C)CC[C@H](O)C(C)(C)[C@@H]5CC[C@]43C)[C@H]12,Activity,Trichomonas vaginalis [1],76.1%
CC(=O)O[C@H]1CC[C@]2(C)[C@H]3CC=C4[C@@H]5[C@@H](C)[C@H](C)CC[C@]5(C)CC[C@@]4(C)[C@]3(C)CC[C@H]2C1(C)C,Activity,Trichomonas vaginalis [1],56.4%
C=C(C)[C@@H]1CC[C@]2(C)CC[C@]3(C)[C@H](CC[C@@H]4[C@@]5(C)CC[C@H](OC(C)=O)C(C)(C)[C@@H]5CC[C@]43C)[C@@H]12 [LUPENYL ACETATE],Activity,Trichomonas vaginalis [1],59.8%
C=C(C)[C@@H]1CC[C@]2(C)CC[C@]3(C)[C@H](CC[C@@H]4[C@@]5(C)CC[C@H](O)C(C)(C)[C@@H]5CC[C@]43C)[C@@H]12 [LUPEOL],Activity,Trichomonas vaginalis [1],117.8%
Cc1ncc([N+](=O)[O-])n1CCO [METRONIDAZOLE],Activity,Trichomonas vaginalis [1],0%
same,Activity,Trichomonas vaginalis [2],80%
same,MIC,Trichomonas vaginalis [3],73 µM
CC1(C)CC[C@]2(C(=O)O)CC[C@]3(C)C(=CC[C@@H]4[C@@]5(C)CC[C@H](O)C(C)(C)[C@@H]5CC[C@]43C)[C@@H]2C1 [OLEANOLIC_ACID],Activity,Trichomonas vaginalis [1],78.3%
C[C@H]1[C@H](C)CC[C@]2(C(=O)O)CC[C@]3(C)C(=CC[C@@H]4[C@@]5(C)CC[C@H](O)C(C)(C)[C@@H]5CC[C@]43C)[C@H]12 [URSOLIC ACID],Activity,Trichomonas vaginalis [4],Active
same,Activity,Trichomonas vaginalis [5],Active
same,Activity,Trichomonas vaginalis [6],Active
same,Activity,Trichomonas vaginalis [7],Active
same,Activity,Trichomonas vaginalis [8],98%
same,CC50 at 24 h,[9],31.9 µM
same,Activity,Trichomonas vaginalis [10],Active
same,Activity,Trichomonas vaginalis [11],Active
same,Ratio CC50/IC50,[12],1.02
same,Activity,HeLa [13],90%
same,CC50 at 24 h,[14],146 µM
same,Activity,[15],90%
same,Activity,Trichomonas vaginalis [16],Active
same,Ratio CC50/IC50,[17],1.97
same,Activity,[18],60%
same,Activity,HeLa [19],50%
same,Activity,Trichomonas vaginalis [20],Active
same,CC50 at 48 h,[21],35.9 µM
same,growth inhibition (GI),Trichomonas vaginalis [22],Active
same,Activity,Trichomonas vaginalis [23],Active
same,Ratio CC50/IC50,[24],0.9
same,Activity,Trichomonas vaginalis [1],0%
same,IC50,Trichomonas vaginalis [25],35.3 µM
same,MIC,Trichomonas vaginalis [25],50 µM
same,CC50 at 48 h,[26],69.5 µM
same,Activity,Vero,30%
same,Ratio CC50/IC50,[27],4.13
CC(=O)O[C@H]1CC[C@]2(C)[C@H]3CC=C4[C@@H]5CC(C)(C)CC[C@]5(C)CC[C@@]4(C)[C@]3(C)CC[C@H]2C1(C)C [beta-AMYRIN ACETATE],Activity,Trichomonas vaginalis [1],54.5%
CC1(C)CC[C@]2(C)CC[C@]3(C)C(=CC[C@@H]4[C@@]5(C)CC[C@H](O)C(C)(C)[C@@H]5CC[C@]43C)[C@@H]2C1 [beta-AMYRIN],Activity,Trichomonas vaginalis [1],84.3%
